Measured values: ChEMBL document CHEMBL5126597, “Indazole MRL-871 interacts with PPARγ via a binding mode that induces partial agonism” (Bioorg Med Chem, 2022)
Activity calls are given as the source filed them. No cut-off for these calls is given here.

Key:
[1] = Stabilization of PPARgamma LBD (unknown origin)/FITC-labeled PGC-1alpha (unknown origin) protein-protein interaction assessed as dissociation constant by fluorescence anisotropy assay; set-up: species or system Homo sapiens
How it was run: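 Fluorescence anisotropy coactivator interaction assay: PPARγ LBD titrated to fluorophore-labelled PGC-1α peptide (10 nM) with DMSO or ligand at 10 µM. n = 3; representative data shown as mean ± s.d.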

[2] = target: T1, Peroxisome proliferator-activated receptor gamma (Homo sapiens) (UniProt P37231); assay: Stabilization of PPARgamma LBD (unknown origin) assessed as change in melting temperature in presence of SR16832 by differential scanning fluorimetry
T1 sequence (whole entry): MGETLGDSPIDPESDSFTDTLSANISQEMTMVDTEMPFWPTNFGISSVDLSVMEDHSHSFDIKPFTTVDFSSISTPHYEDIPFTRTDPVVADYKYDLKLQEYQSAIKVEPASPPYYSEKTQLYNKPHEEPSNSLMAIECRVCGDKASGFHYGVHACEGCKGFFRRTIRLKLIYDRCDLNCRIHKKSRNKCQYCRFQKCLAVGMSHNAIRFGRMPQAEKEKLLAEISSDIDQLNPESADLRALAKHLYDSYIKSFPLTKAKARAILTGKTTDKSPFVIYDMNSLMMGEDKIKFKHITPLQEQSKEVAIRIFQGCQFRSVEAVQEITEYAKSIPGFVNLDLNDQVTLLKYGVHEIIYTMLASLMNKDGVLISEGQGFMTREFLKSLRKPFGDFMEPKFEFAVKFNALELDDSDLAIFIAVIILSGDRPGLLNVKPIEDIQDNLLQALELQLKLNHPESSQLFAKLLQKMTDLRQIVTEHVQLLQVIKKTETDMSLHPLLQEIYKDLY

[3] = target: T1, Peroxisome proliferator-activated receptor gamma (Homo sapiens); assay: Stabilization of PPARgamma LBD (unknown origin) assessed as change in melting temperature in presence of GW9662 by differential scanning fluorimetry
[4] = target: T1, Peroxisome proliferator-activated receptor gamma (Homo sapiens); assay: Stabilization of PPARgamma LBD (unknown origin) assessed as change in melting temperature by differential scanning fluorimetry
[5] = target: T1, Peroxisome proliferator-activated receptor gamma (Homo sapiens); assay: Binding affinity to PPARgamma LBD (unknown origin) assessed as increase in thermal stability by differential scanning fluorimetry; settings: filed as partial agonist
[6] = target: T1, Peroxisome proliferator-activated receptor gamma (Homo sapiens); assay: Stabilization of PPARgamma LBD (unknown origin) assessed as melting temperature at 14 uM by differential scanning fluorimetry
How it was run: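 Differential scanning fluorimetry of PPARγ LBD (3.5 µM) with or without ligand at 14 µM (four equivalents) to obtain melting temperature. n ≥ 3, mean ± s.d.; with vs without compound compared by unpaired t-test.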

SMILES | Kd [1] [nM] | ΔTm [2] [°C] | ΔTm [3] [°C] | ΔTm [4] [°C] | Activity [5] | Tm [6] [°C]
CN(CCOc1ccc(CC2SC(=O)NC2=O)cc1)c1ccccn1 (stereo not given) [ROSIGLITAZONE] | 370 | -0.1 | 0 |  |  | 
COc1ccc2nccc(NC(=O)c3cc([N+](=O)[O-])ccc3Cl)c2c1 |  |  |  | 4.4 |  | 
O=C(O)c1ccc(-c2nn(C(=O)c3c(Cl)cccc3C(F)(F)F)c3ccccc23)cc1 | 710 | -0.6 | 1.1 |  | Active | 50.2
O=C(Nc1ccccc1)c1cc([N+](=O)[O-])ccc1Cl |  |  |  | 3.9 |  | 
